The target in experiment [1] is T1, Angiotensin-converting enzyme (Rattus norvegicus) (UniProt P47820).
T1 sequence (whole entry): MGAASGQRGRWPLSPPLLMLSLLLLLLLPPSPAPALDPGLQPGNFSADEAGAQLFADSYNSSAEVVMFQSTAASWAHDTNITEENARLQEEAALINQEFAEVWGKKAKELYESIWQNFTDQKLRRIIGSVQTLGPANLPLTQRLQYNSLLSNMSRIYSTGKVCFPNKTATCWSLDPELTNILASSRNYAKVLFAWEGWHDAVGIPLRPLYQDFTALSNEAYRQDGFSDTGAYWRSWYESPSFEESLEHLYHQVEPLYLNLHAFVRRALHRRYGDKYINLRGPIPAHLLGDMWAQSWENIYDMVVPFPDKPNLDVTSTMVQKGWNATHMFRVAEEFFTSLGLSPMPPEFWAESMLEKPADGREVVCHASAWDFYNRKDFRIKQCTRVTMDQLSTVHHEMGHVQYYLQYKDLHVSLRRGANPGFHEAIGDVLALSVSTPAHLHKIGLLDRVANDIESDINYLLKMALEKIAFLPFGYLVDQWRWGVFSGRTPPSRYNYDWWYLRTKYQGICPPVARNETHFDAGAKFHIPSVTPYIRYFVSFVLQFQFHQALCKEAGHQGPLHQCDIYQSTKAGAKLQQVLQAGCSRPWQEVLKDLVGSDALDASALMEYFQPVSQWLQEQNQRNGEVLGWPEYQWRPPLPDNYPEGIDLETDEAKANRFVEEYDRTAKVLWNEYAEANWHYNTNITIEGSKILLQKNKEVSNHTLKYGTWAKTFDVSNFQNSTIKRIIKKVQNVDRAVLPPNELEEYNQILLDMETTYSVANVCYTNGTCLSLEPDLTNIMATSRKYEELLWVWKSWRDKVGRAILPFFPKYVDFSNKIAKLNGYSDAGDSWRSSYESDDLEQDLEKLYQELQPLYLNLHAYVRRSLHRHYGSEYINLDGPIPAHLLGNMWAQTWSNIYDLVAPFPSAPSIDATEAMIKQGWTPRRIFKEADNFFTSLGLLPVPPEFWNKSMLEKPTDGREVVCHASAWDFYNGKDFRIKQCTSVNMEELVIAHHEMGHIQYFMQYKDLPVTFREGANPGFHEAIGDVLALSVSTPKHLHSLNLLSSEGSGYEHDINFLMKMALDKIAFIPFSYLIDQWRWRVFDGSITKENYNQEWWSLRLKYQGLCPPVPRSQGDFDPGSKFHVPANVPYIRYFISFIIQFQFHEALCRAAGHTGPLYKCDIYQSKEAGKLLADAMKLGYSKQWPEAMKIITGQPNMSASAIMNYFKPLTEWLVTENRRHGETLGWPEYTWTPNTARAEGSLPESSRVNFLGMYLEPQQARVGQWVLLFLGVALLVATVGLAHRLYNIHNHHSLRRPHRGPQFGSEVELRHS
In words: Compound tested in vivo for inhibition of Angiotensin I converting enzyme in rat. The class given is organism-based. Summed up: (§1)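 Male Sprague-Dawley rats (280–365 g) anesthetized with inactin (100 mg/kg ip) or dial urethane, with carotid blood pressure recorded. AI 1 µg/kg iv was given before and 5 min after each cumulative iv drug dose (3, 10, 30 µg/kg; EtOH/saline, ≤12% EtOH). Percent of control pressor response was regressed on log dose to give ID50 per animal, then averaged.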

Experiment [2] has as its target T2, Angiotensin-converting enzyme (Homo sapiens, UniProt P12821). Put plainly: (§2) Compound tested in vitro for inhibition of Angiotensin I converting enzyme.
For another experiment, the species on record is Canis familiaris. Put plainly: Compound was tested for its efficacy in dog. The class given is functional, Canis lupus familiaris.
Experiment [3] has as its target T3, Angiotensin-converting enzyme (Rattus norvegicus, UniProt P47820).
T3 sequence (P47820 whole entry): T1 sequence (whole entry)
The description is as §2. Summed up:
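In vitro ACE inhibition by the Cushman–Cheung procedure using crude enzyme preparations whose batches varied over time. IC50 determined with a reference inhibitor run concurrently.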

The target of experiment [4] is T2, Angiotensin-converting enzyme. Put plainly: Compound was tested for inhibitory activity against angiotensin converting enzyme when administered intravenously to anesthetized dogs. As to conditions: Canis lupus familiaris; target entry is the homologue from another species.
Experiment [5] has as its target T1, Angiotensin-converting enzyme (Rattus norvegicus). Put plainly: Compound tested in vivo for inhibition of angiotensin converting enzyme in rat. The format is organism-based. Summed up: as §1
The nature of experiment [6]: Compound tested in vitro for inhibition of Angiotensin I converting enzyme in rat. Summed up: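 Cushman–Cheung method using crude ACE enzyme preparations, with batches varying over the study period. IC50 was determined, and a reference ACE inhibitor was assayed concurrently in each run.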

T2 sequence (P12821 whole entry): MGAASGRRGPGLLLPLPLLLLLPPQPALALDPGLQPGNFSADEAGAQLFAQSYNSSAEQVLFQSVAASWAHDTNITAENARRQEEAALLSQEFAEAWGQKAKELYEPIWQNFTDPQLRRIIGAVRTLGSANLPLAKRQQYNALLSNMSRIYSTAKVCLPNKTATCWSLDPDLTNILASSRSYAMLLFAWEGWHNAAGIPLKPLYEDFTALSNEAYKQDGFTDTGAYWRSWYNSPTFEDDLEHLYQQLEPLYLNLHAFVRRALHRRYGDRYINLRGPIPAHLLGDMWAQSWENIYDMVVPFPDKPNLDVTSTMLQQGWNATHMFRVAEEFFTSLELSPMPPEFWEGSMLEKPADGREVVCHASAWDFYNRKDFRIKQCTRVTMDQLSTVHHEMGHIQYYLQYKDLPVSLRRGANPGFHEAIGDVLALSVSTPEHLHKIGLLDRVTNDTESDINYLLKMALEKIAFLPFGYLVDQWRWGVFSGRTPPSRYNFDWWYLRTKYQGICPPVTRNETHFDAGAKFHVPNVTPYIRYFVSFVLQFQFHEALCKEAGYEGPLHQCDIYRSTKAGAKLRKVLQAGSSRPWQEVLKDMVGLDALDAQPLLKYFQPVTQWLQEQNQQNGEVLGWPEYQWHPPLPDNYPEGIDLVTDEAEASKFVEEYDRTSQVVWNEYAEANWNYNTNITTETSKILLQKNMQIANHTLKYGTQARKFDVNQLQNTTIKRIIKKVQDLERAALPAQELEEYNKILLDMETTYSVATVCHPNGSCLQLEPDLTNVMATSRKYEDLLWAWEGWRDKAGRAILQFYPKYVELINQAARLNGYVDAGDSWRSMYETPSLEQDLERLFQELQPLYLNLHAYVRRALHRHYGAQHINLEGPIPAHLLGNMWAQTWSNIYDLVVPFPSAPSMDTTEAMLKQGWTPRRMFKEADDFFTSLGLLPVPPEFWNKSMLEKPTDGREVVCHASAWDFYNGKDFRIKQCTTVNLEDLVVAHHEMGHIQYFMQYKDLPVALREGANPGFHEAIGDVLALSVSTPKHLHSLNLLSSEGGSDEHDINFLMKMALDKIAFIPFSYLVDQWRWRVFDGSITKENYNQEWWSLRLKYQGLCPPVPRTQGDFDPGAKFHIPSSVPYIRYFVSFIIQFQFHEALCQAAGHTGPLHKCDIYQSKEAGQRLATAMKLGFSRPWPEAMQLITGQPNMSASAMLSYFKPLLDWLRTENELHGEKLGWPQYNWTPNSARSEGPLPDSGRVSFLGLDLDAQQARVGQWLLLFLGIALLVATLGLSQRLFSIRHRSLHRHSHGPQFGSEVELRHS

In general, IC50 refers to the point on the concentration scale where inhibition reaches its midpoint. A high value points to weaker potency in that assay. Turning to `CCOC(=O)[C@H](CCc1ccccc1)N[C@@H](CCCCN)C(=O)N1CC2(C[C@H]1C(=O)O)SCCS2`, the ID50 in experiment [1] worked out at 0.01 mg/kg. In experiment [2], inhibition was half-maximal at 200 nM (IC50).

Take `C[C@H](N[C@@H](CCc1ccccc1)C(=O)O)C(=O)N1CCC[C@H]1C(=O)O`: in experiment [1], the ID50 turned out to be 0.015 mg/kg.

In turn, `CCOC(=O)[C@H](CCc1ccccc1)N[C@@H](C)C(=O)N1CC2(C[C@H]1C(=O)O)SCCS2` displayed an Efficacy in the experiment filed under Canis familiaris of 0.3 mg/kg. In experiment [3], this compound showed an IC50 of 67 nM. Besides, the values for the ID50 in experiment [4] and in experiment [5] were 0.3 mg/kg and 0.016 mg/kg, respectively.

Compound `CCOC(=O)[C@H](CCc1ccccc1)NCC(=O)N1CC2(C[C@H]1C(=O)O)SCCS2` came in with an ID50 in experiment [1] of 0.221 mg/kg.

As for `NCCCC[C@H](N[C@@H](CCc1ccccc1)C(=O)O)C(=O)N1CC2(C[C@H]1C(=O)O)SCCS2`, in experiment [1], the ID50 was determined as 0.01 mg/kg. In experiment [2], the IC50 was 0.5 nM.

For `CCOC(=O)[C@H](CCc1ccccc1)N[C@@H](C)C(=O)N1CCC[C@H]1C(=O)O`, the ID50 in experiment [5] came out at 0.057 mg/kg.

On to `CCOC(=O)C(CCc1ccccc1)N[C@@H](C)C(=O)N1CC2(C[C@H]1C(=O)O)SCCS2` (stereo partly drawn), for which, in experiment [6], the IC50 worked out at 92 nM.

`NCCCC[C@H](N[C@@H](CCc1ccccc1)C(=O)O)C(=O)N1CCC[C@H]1C(=O)O` [LISINOPRIL ANHYDROUS]: in experiment [6], the IC50 was 1.2 nM. Against the preceding compound, the IC50 is about 77-fold lower.

These data come from ChEMBL document CHEMBL1124532, “Angiotensin converting enzyme inhibitors: spirapril and related compounds” (J Med Chem, 1989).
